Test results from ChEMBL document CHEMBL3808334, “Synthesis and in vitro evaluation of novel triazine analogues as anticancer agents and their interaction studies with bovine serum albumin” (Eur J Med Chem, 2016).

Key:
Assay type in all cases: functional
[1] = Growth inhibition of human SF295 cells assessed as cell growth at 10^-7 M incubated for 48 hrs by sulforhodamine B assay; conditions: SF-295, 48 h, read-out: Activity
[2] = system: 786-0; assay: Growth inhibition of human 786-0 cells assessed as cell growth at 10^-6 M incubated for 48 hrs by sulforhodamine B assay; conditions: 786-0, 48 h, read-out: Activity
In short: (§1)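 Five-dose assay: five concentrations from 10-fold or ½-log serial dilutions. Cells are plated at 5,000–40,000 per well according to doubling time, grown 24 h, then exposed 48 h at 37 °C, 5% CO₂. Fixed with cold 50% TCA (final addition) for 60 min at 4 °C and stained with 0.4% SRB in 1% acetic acid. Bound dye is solubilized in 10 mM Tris base and read at 515 nm. GI₅₀ is where [(Ti−Tz)/(C−Tz)]×100 = 50, with a time-zero plate as Tz.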

[3] = system: SK-MEL-5; assay: Growth inhibition of human SK-MEL-5 cells assessed as cell growth at 10^-6 M incubated for 48 hrs by sulforhodamine B assay; conditions: SK-MEL-5, 48 h, read-out: Activity
[4] = Growth inhibition of human RXF393 cells assessed as cell growth at 10^-4 M incubated for 48 hrs by sulforhodamine B assay; conditions: RXF 393, 48 h, read-out: Activity
[5] = system: NCI-H226; assay: Growth inhibition of human NCI-H226 cells assessed as cell growth at 10^-5 M incubated for 48 hrs by sulforhodamine B assay; conditions: NCI-H226, 48 h, read-out: Activity
[6] = system: NCI/ADR-RES; assay: Growth inhibition of human NCI/ADR-RES cells assessed as cell growth at 10^-4 M incubated for 48 hrs by sulforhodamine B assay; conditions: read-out: Activity
[7] = system: NCI-H460; assay: Growth inhibition of human NCI-H460 cells assessed as cell growth at 10 uM incubated for 48 hrs by sulforhodamine B assay; conditions: NCI-H460, 48 h, read-out: Activity
[8] = system: KM12; assay: Growth inhibition of human KM12 cells incubated for 48 hrs by sulforhodamine B assay; conditions: KM12, 48 h
In short: (§2)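 Cells were plated at 5,000–40,000 per well according to doubling time and preincubated 24 h at 37 °C in 5% CO2; time-zero plates were then TCA-fixed. Five concentrations (10-fold or ½-log dilutions, DMSO stock) were incubated 48 h. Cells were TCA-fixed, stained with 0.4% SRB and read at 515 nm. GI50 was taken where [(Ti−Tz)/(C−Tz)]×100 = 50.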

[9] = Growth inhibition of human BT549 cells assessed as cell growth at 10^-6 M incubated for 48 hrs by sulforhodamine B assay; conditions: BT-549, 48 h, read-out: Activity; in short: as §1
[10] = Growth inhibition of human SF539 cells assessed as cell growth at 10 uM incubated for 48 hrs by sulforhodamine B assay; conditions: SF-539, 48 h, read-out: Activity
[11] = Growth inhibition of human BT549 cells assessed as cell growth at 10^-5 M incubated for 48 hrs by sulforhodamine B assay; conditions: BT-549, 48 h, read-out: Activity; in short: as §1
[12] = system: NCI-H460; assay: Growth inhibition of human NCI-H460 cells assessed as cell growth at 10^-4 M incubated for 48 hrs by sulforhodamine B assay; conditions: NCI-H460, 48 h, read-out: Activity
[13] = system: MDA-MB-231; assay: Growth inhibition of human MDA-MB-231 cells assessed as cell growth at 10^-5 M incubated for 48 hrs by sulforhodamine B assay; conditions: MDA-MB-231, 48 h, read-out: Activity
[14] = Growth inhibition of human OVCAR8 cells assessed as cell growth at 10^-5 M incubated for 48 hrs by sulforhodamine B assay; conditions: OVCAR-8, 48 h, read-out: Activity
[15] = system: MDA-MB-468; assay: Growth inhibition of human MDA-MB-468 cells assessed as cell growth at 10^-4 M incubated for 48 hrs by sulforhodamine B assay; conditions: MDA-MB-468, 48 h, read-out: Activity
[16] = system: MDA-MB-435; assay: Growth inhibition of human MDA-MB-435 cells assessed as cell growth at 10^-6 M incubated for 48 hrs by sulforhodamine B assay; conditions: MDA-MB-435, 48 h, read-out: Activity
[17] = system: A549; assay: Growth inhibition of human A549/ATCC cells assessed as cell growth at 10 uM incubated for 48 hrs by sulforhodamine B assay; conditions: A549, 48 h, read-out: Activity
In short: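 One-dose screen at 10 µM final. Cells are plated at 5,000–40,000 per well according to doubling time and preincubated 24 h at 37 °C, 5% CO₂. Compound (DMSO stock diluted in medium with 50 µg/ml gentamicin) is then added for 48 h. Growth percent is read by sulforhodamine B staining, absorbance at 515 nm.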

[18] = Growth inhibition of human SNB19 cells assessed as cell growth at 10^-7 M incubated for 48 hrs by sulforhodamine B assay; conditions: SNB-19, 48 h, read-out: Activity
[19] = system: SN12C; assay: Growth inhibition of human SN12C cells assessed as cell growth at 10^-7 M incubated for 48 hrs by sulforhodamine B assay; conditions: read-out: Activity
[20] = system: T47D; assay: Growth inhibition of human T47D cells incubated for 48 hrs by sulforhodamine B assay; in short: as §2
[21] = Growth inhibition of human HOP62 cells assessed as cell growth at 10 uM incubated for 48 hrs by sulforhodamine B assay; conditions: HOP-62, 48 h, read-out: Activity
[22] = Growth inhibition of human SKOV3 cells assessed as cell growth at 10^-8 M incubated for 48 hrs by sulforhodamine B assay; conditions: SK-OV-3, 48 h, read-out: Activity
[23] = system: M14; assay: Growth inhibition of human M14 cells assessed as cell growth at 10^-8 M incubated for 48 hrs by sulforhodamine B assay; conditions: M14, 48 h, read-out: Activity
[24] = Growth inhibition of human MOLT4 cells incubated for 48 hrs by sulforhodamine B assay; conditions: MOLT-4, 48 h; in short: as §2
[25] = system: Malme-3M; assay: Growth inhibition of human MALME-3M cells assessed as cell growth at 10^-4 M incubated for 48 hrs by sulforhodamine B assay; conditions: read-out: Activity
[26] = system: SR; assay: Growth inhibition of human SR cells assessed as cell growth at 10^-7 M incubated for 48 hrs by sulforhodamine B assay; conditions: read-out: Activity
[27] = Growth inhibition of human Hs 578T cells assessed as cell growth at 10^-6 M incubated for 48 hrs by sulforhodamine B assay; conditions: read-out: Activity
[28] = read-out: LC50 (the source's name)
[29] = read-out: pLC50 (the source's name) (converted)

`c1ccc(-c2nc(Nc3ccc(-c4nc5ccccc5[nH]4)cc3)nc(N3CCOCC3)n2)cc1` showed a growth at 0.1 µM [1] of 101%, a growth at 1 µM [2] of 9% and a growth at 1 µM [3] of 92%. For the same molecule, the growth at 100 µM [4] was -61%, the growth at 10 µM [5] was -60% and the growth at 100 µM [6] was -33%. It also gave a growth at 10 µM [7] of -67.2%, a GI50 ([8]; read-out: GI50) of 1.62 µM and a CC50 [8, 28] of 6.3 µM. For the same molecule, the TGI ([8]; read-out: TGI) was 3.19 µM, the GI50 ([8]; read-out: pGI50 (converted)) was 1.62 µM and the CC50 [8, 29] was 6.31 µM. The TGI ([8]; read-out: pTGI (converted)) was 3.16 µM, the growth at 1 µM [9] was 100% and the growth at 10 µM [10] was -76.8%. The growth at 10 µM [11] was -69%, the growth at 100 µM [12] was -78% and the growth at 10 µM [13] was -53%. It also gave a growth at 10 µM [14] of -78%, a growth at 100 µM [15] of -58% and a growth at 1 µM [16] of 96%. It also gave a growth at 10 µM [17] of -68.5%, a growth at 0.1 µM [18] of 95% and a growth at 0.1 µM [19] of 90%. It also gave a GI50 ([20]; read-out: GI50) of 1.62 µM, a CC50 [20, 28] of 9.02 µM and a TGI ([20]; read-out: TGI) of 3.82 µM. For the same molecule, the GI50 ([20]; read-out: pGI50 (converted)) was 1.62 µM, the CC50 [20, 29] was 9.12 µM and the TGI ([20]; read-out: pTGI (converted)) was 3.8 µM. For the same molecule, the growth at 10 µM [21] was -64.5%, the growth at 0.01 µM [22] was 95% and the growth at 0.01 µM [23] was 102%. It also gave a GI50 ([24]; read-out: GI50) of 1.33 µM, a CC50 [24, 28] of 9.35 µM and a TGI ([24]; read-out: TGI) of 3.53 µM. The GI50 ([24]; read-out: pGI50 (converted)) was 1.32 µM, the CC50 [24, 29] was 9.33 µM and the TGI ([24]; read-out: pTGI (converted)) was 3.55 µM. The growth at 100 µM [25] was -54%, the growth at 0.1 µM [26] was 58% and the growth at 1 µM [27] was 78%.
